In the library only some 3.8% were active in any assay of this set; here they are far more common.
MrgX1 agonist: activates human MrgX1 receptor signaling. B-score at 10 µM. hit rate 0.44% among 310,000. AID 588627. MrgX1-HEK293 cells, Fluo-4 calcium fluorescence, agonist mode; hits give high values. Q96LB2;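 active means calcium response B-score plate-corrected fluorescence ratio at least 3 library SD, with starting fluorescence B-score inside 5 SD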
Target sequence (Q96LB2 whole entry, looked up): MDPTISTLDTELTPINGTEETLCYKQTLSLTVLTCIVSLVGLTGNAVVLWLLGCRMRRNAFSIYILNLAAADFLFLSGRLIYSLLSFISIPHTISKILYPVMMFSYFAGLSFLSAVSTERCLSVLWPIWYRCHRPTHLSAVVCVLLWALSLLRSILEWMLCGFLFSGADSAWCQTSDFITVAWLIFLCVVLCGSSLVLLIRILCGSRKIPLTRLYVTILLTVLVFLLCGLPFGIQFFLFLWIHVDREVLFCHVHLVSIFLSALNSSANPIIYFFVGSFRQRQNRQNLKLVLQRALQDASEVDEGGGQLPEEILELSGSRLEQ
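Test system: HEK293 cells stably expressing human MrgX1 receptor; amount: 15,000 cells per well; doses: compound delivered in addition one of three; times: overnight plating before 1 h dye loading; detection: Fluo-4 NW calcium-flux fluorescence, kinetic read; read-out basis: B-scored fluorescence response ratio; controls: positive and negative controls per plate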
MrgX1 antagonist: human MrgX1 receptor antagonism, primary screen. Q96LB2. MRGX1-HEK293 calcium flux, Fluo-4, BAM8-22 antagonism; hits give low values. B-score at 10 µM. hit rate 1.3% among 310,000;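 active means calcium-response B-score plate-corrected more than 3 library SD below zero, starting fluorescence within 5 deviations, no agonist response on first addition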;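 further: peak minus trough fluorescence over baseline after final BAM8-22 challenge near maximal dose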
RGS4 inh: human RGS4 inhibition. P49798. HEK293 M3R/RGS4 inducible, Fluo-4 calcium flux; hits give high values; triggered by carbachol at its EC20. B-score at 10 µM. hit rate 0.45% among 310,000. AID 463165;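 active means B-score, a plate-corrected calcium signal, over three deviations above library mean, with baseline fluorescence within five deviations of library mean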;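 further: RGS4 expression induced by doxycycline in cells with stable M3 receptor; B-score is computed from the integrated fluorescence ratio over baseline after carbachol; higher B-score means a larger calcium signal and so more RGS4 inhibition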
Target sequence (P49798 whole entry, looked up): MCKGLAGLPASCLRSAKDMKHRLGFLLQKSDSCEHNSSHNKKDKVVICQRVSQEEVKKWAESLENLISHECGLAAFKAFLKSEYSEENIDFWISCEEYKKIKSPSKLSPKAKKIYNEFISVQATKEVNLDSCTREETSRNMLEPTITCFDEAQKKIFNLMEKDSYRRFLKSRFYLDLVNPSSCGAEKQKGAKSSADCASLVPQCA
Hep lipid drop: hepatic lipid droplet formation modulation | AID 1656 | AML12 mouse hepatocytes, oleate lipid droplets, BODIPY imaging | inhibition, % at 6.5 µM | hit rate 0.4% among 240,000;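 active means lipid droplet intensity inhibited by at least 50%, with more than 500 cells counted; inconclusive means wells with under 300 cells, treated as cytotoxic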
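Technique: fluorescence imaging, 20x objective, two fields per well / Assay system: AML12 hepatocytes (mouse) / Measure: % inhibition of lipid droplet signal / Doses: 6.5 µM single-point dosing / Incubation: overnight exposure / Reagent: 100 µM oleic acid challenge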
RGS4 pot: potentiators or activators of RGS4; HEK293 M3R/inducible RGS4, carbachol calcium flux Fluo4; hits give low values; B-score at 10 µM; hit rate 0.92% among 310,000;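 active means B-score of the integrated calcium signal more than 4 SD below the library mean, with starting fluorescence not abnormally high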;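 further: negative B-score means reduced calcium response which marks RGS4 activation or potentiation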
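Assay system: Inducible-RGS4 HEK293 cells carrying M3 receptor | Schedule: Compound preincubation 20 min at room temperature before agonist | Signal: Kinetic calcium fluorescence imaging with Fluo4-AM dye, 2 µM | Read-out basis: B score from integrated fluorescence ratio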
MrgX1 allo act: allosterically activates human MrgX1 receptor signaling; MrgX1-HEK293, Fluo-4 calcium flux, FDSS; hits give high values; Q96LB2; hit rate 0.63% among 310,000; AID 588675; B-score at 10 µM;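 active means plate-corrected calcium response at least 3 library SD above typical, normal starting fluorescence, not activating the receptor alone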;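 further: compound read alongside a low EC10 to EC30 dose of BAM8-22 agonist; peak minus trough fluorescence over baseline measured at the second addition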
RGS4 block valid: RGS4 inhibitor validation | shares compounds with RGS4 inh | HEK293 M3R/RGS4, carbachol calcium Fluo-4 fluorescence; carbachol added at its EC20; 0 = buffer wells, 100 = carbachol control | calcium response, % at 10 µM | hit rate 65% among 1,700;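 active means duplicate-averaged calcium response above the buffer-only control mean plus 5 SD of those controls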;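 further: integrated fluorescence ratio F max minus min over baseline F0; higher response in RGS4-induced cells means RGS4 inhibition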
RGS4 uninduced: checks RGS4 inhibitor effects in non-induced HEK293 M3R cells; activity (percent), % at 10 µM; carbachol calcium Fluo-4; submaximal (EC20) carbachol stimulus; buffer wells 0%, carbachol control wells 100%; AID 493000; hit rate 20% among 1,900; shares compounds with RGS4 inh; call rule not given here;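 further: RGS4 induction absent so cells express M3R without RGS4; higher means more calcium signal and flags a non-specific hit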
M3R basal Ca ctr: signal in non-induced cells without carbachol, RGS4 inhibitor counter-screen; hit rate 22% among 1,900; HEK293 M3R/RGS4 non-induced, Fluo-4 calcium, no carbachol; normalised: buffer wells 0%, carbachol wells 100%; calcium response (agonist-mode artifact), % at 10 µM; shares compounds with RGS4 inh;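 active means duplicate-averaged calcium rise in uninduced cells above buffer wells' mean plus 5 SD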
* hit, by the source's call; i = inactive; ? = inconclusive; / = no result given.

SMILES | MrgX1 agonist | MrgX1 antagonist | RGS4 inh | Hep lipid drop | RGS4 pot | MrgX1 allo act | RGS4 block valid | RGS4 uninduced | M3R basal Ca ctr
Cn1c(CCNC(=O)c2ccccc2)nc2cc(NC(=O)c3ccco3)ccc21 | i | i | i | 1 | i | i | i | i | i
COc1ccccc1NC(=S)N1CCC(C(=O)c2ccc(F)cc2)CC1 | i | i | i | 19 | i | i | / | / | /
CCCNC(=O)CCc1c(C)nc2nc(C)nn2c1C | i | i | i | 8 | i | i | / | / | /
CCOC(=O)[C@@H]1[C@H]2COc3ccccc3[C@@H]2N2C(=O)N(c3ccc(OC)cc3)C(=O)[C@@]12C | i | i | i | -2 | i | i | i | i | i
Cc1c(Cc2ccccc2)c(=O)oc2cc(O)cc(O)c12 | i | i | 5.5* | 18 | i | i | 10%* | i | i
Cc1ccccc1NCC(=O)N/N=C/c1c(C)c(C(=O)c2ccc(Cl)cc2)n2ccccc12 | i | i | i | -7 | i | i | i | i | 31%*
CCn1ncc(Br)c1C(=O)Nc1c(C)nn(Cc2c(F)c(F)c(F)c(F)c2F)c1C | i | i | i | -6 | i | i | / | / | /
CCOc1ccsc1C(=O)O | i | i | i | -3 | i | i | / | / | /
COc1ccc(Nc2nc(NC(C)(C)C)nc(N3CCOCC3)n2)c(OC)c1 | i | i | i | 10 | i | i | / | / | /
CCCCN(C)CCNC(=O)CN1C(=O)CSc2ccc(S(=O)(=O)N3CCCC3)cc21 | i | i | i | 2 | i | i | / | / | /
O=C(CC(C(=O)O)P(=O)(c1ccccc1)c1ccccc1)c1ccc(Br)cc1 (stereo not drawn) | i | i | i | 2 | i | i | / | / | /
O=[N+]([O-])c1c(NCCCO)cc(Sc2nc3ccccc3s2)c2nonc12 | i | i | 4.7* | / | i | i | 9.5%* | i | 150%*
CCCCn1c(N)c(N(CC(C)C)C(=O)C2CCN(S(=O)(=O)c3ccc(C)c(C)c3)CC2)c(=O)[nH]c1=O | i | i | i | -34 | i | i | / | / | /
CCC(C)[C@H]1CN=C(N)N1CCc1cccc2ccccc12 (stereo partly drawn) | i | i | i | / | i | i | / | / | /
O=S(=O)(/N=C(\Sc1ccccc1)c1ccccc1)c1ccc(Cl)cc1 | i | i | i | / | i | i | / | i | 27%*
Cc1ccc(C)c(NC(=S)NCC(c2ccccc2)N(C)C)c1 (stereo not drawn) | i | i | i | 2 | i | i | / | / | /
COc1ccccc1NC(=O)N[C@@H](Cc1c[nH]c2ccccc12)C(=O)NN | i | i | i | 2 | i | i | / | / | /
O=C1NC(=S)N/C1=C/c1ccc2c(c1)OCO2 | i | i | i | -6 | i | i | / | / | /
CC(=O)Nc1c(-c2ccccc2)c2cc(Br)ccc2[nH]c1=O | i | i | i | -2 | i | i | / | / | /
Cc1ccc(Cn2nc(C)c(NC(=O)c3noc4c3CCCCC4)c2C)cc1 | i | i | i | -1 | i | i | / | / | /
NC(=O)NC1CCCc2c1[nH]c1ccc(Cl)cc21 (stereo not drawn) | i | i | 5.3* | -19 | i | i | 8.5%* | i | i
Cc1ccc(N2NC(=O)/C(=C\c3cc4c(cc3[N+](=O)[O-])OCO4)C2=O)cc1C | i | i | 26* | 0 | i | i | 69%* | i | 34%*
Cc1cccnc1NC(=O)CCCNC(=O)c1ccc(Cl)cc1 | i | i | i | / | i | i | / | / | /
O=C1NC[C@@H](Cc2cccc3ccccc23)N(CCC23CC4CC(CC(C4)C2)C3)C1=O | i | i | 4.8* | / | i | i | 12%* | 32%* | i
CC1CCC(=C(C#N)C(=O)Nc2cccc(Cl)c2)CC1 (stereo not drawn) | i | i | i | / | i | i | / | / | /
SMILES | MrgX1 agonist | MrgX1 antagonist | RGS4 inh | Hep lipid drop | RGS4 pot | MrgX1 allo act | RGS4 block valid | RGS4 uninduced | M3R basal Ca ctr
COc1ccc(CCNc2c(C)c(C)nc3ncnn23)cc1 | i | i | i | / | i | i | / | / | /
CC1=NOC(=O)/C1=C/c1ccc(O)c(Br)c1 | 38* | i | 9.1* | 1 | i | i | 30%* | i | 68%*
CN(C)S(=O)(=O)c1cccc(NC(=O)CCNC(=O)c2ccccc2Cl)c1 | i | i | i | -4 | i | i | / | / | /
CC(C)Cc1nc(N2CCN(C(=O)c3ccco3)CC2)c(C#N)c2c1CCC2 | i | i | i | -7 | i | i | / | / | /
CC(=C/c1ccccc1)/C=N/n1c(-c2ccncc2)n[nH]c1=S | i | i | 5.1* | -3 | i | i | 16%* | i | i
COc1ccc(OC)c(-c2csc(N(CC3CCCO3)C(=O)C3CCCCC3)n2)c1 (stereo not drawn) | i | i | 7.2* | 8 | i | i | 24%* | i | i
Cc1c(N=C2SCC(=O)N2/N=C/c2ccccc2)c(=O)n(-c2ccccc2)n1C | i | i | i | 20 | i | i | / | / | /
CCn1c2ccccc2c2nnc(NN)nc21 | i | i | i | -2 | i | i | / | / | /
Cc1ccc([C@H]2C(C#N)=C(N)Oc3cc(C)oc(=O)c32)o1 | i | i | 6.9* | -21 | i | i | 26%* | i | i
COc1ccc(-n2c(SCC#N)nnc2-c2ccc(NS(=O)(=O)c3ccc(C)cc3)cc2)cc1 | i | i | 7.2* | / | i | i | 13%* | i | i
CC1=NN(c2cccc(C(=O)O)c2)C(=O)/C1=C\C=C/c1ccccc1 | / | / | 34* | -7 | i | / | 80%* | 59%* | i
O=c1oc2ccccc2nc1/C=C(O)/C=C/c1ccc(F)cc1 | i | i | i | -1 | i | i | / | / | /

Source: PubChem BioAssay
